PubChem BioAssay
Calls of active or inactive are those of the source.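 How the source made its calls, unless noted: active means inhibition at or above 50% at 10 µM; inactive means inhibition below 50%.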

Legend:
[1] = inhibitors of TNFa-induced NFkB p65 translocation, primary screen, imaging, HUVEC, MLSMR starter and 10KST1 sets (AID 438;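 active means inhibition above 20% together with a positive visual image hit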;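 further: compound added about 3h40 before a 20 min TNFalpha stimulation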;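 on inhibition: signal is the nuclear over cytoplasmic p65 intensity ratio per well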); settings: HUVEC TNFa-induced p65 nuclear translocation; cell count: measured here: nuclei count (cytotoxicity indicator), at 2.08 µM; inhibition: at 2 µM, stronger effect = higher value, 0% TNFa-plus-vehicle, 100% no-TNFa wells
[2] = inhibitors of mutant huntingtin aggregation, primary screen, imaging, exon1htt(103Q)mCFP cells, high-content imaging (AID 483;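 active means visual image review flags a hit and inhibition of aggregation exceeds 20%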;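 further: compound exposure lasted 3 days before fixation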;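 on nuclei count: percent of the per-plate median nuclei count of sample wells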); settings: exon1htt(103Q)mCFP cell line, aggregate imaging, at 2 µM; inhibition of aggregation: stronger effect = higher value; nuclei count: measured here: cell count, toxicity
[3] = inhibitors of E-selectin induction by TNFa, primary screen, imaging, HUVEC, immunofluorescence, MLSMR starter and 10KST1 sets (AID 487;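 active means visually confirmed hit in the image check and inhibition above 20%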;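 on inhibition: signal is fraction of cell area covered by stained E-selectin grains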;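 on nuclei count: 100% = median nuclei count of all wells on the same plate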); settings: HUVEC TNFalpha-induced E-selectin immunofluorescence imaging, at 2 µM; inhibition: stronger effect = higher value; nuclei count: measured here: cell number, toxicity
[4] = target: Voltage-gated potassium channel subunit beta-2 (Rattus norvegicus) (UniProt P62483); experiment: KvBeta enzyme negative modulators, primary screen, biochemical, NADPH fluorescence (AID 622;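 active means fluorescence slope higher than the sample average by over 3 SD, cut at about -0.22 in these data, passing the limit was not always enough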;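 further: slope of raw intensity against log time taken from 70 to 1610 s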); settings: recombinant KvBeta, 4-cyanobenzaldehyde reduction, at 10 µM, stronger effect = higher value
[5] = target: Voltage-gated potassium channel subunit beta-2 (Rattus norvegicus) (UniProt P62483); experiment: KvBeta positive modulators, primary screen, biochemical, NADPH fluorescence (AID 623;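 active means NADPH fluorescence slope more negative than the mean of all samples by about 3 SD, 99.7% confidence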;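 further: fluorescence intensity change per second fitted from 20 to 320 s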); settings: Recombinant KvBeta, NADPH fluorescence decrease slope, 10 min; at 10 µM; stronger effect = lower value
[6] = target: Muscarinic acetylcholine receptor M4 (Homo sapiens) (UniProt P08173); experiment: compounds altering M4/GIRK thallium flux, either direction, primary screen, M4 allosteric agonist project, cell-based, HEK293 M4/GIRK, BTC-AM (AID 625;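 active means fluorescence slope after compound addition differing from the mean of all tested samples at 99.7% confidence, mostly higher but some lower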;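 further: thallium influx through GIRK channels coupled to M4 in HEK293 cells with BTC-AM dye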); settings: at 10 µM, actives lie on both sides
How it was run: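 Material: HEK293 cells with M4 receptor and GIRK channels; Times: cells overnight at 37 °C, BTC-AM loading 1 h, reads 2 min total; Technique: kinetic BTC-AM fluorescence sampled at 1 Hz, 10 s pre-addition baseline; Read-out basis: slope over 15–24 s of trace normalized to starting intensity; Controls: carbachol positive, DMSO negative.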

[7] = inhibitors of Sendai virus-induced IRF3 signaling, primary screen, TLR/RLR signaling modifier project, cell-based, Sendai virus stimulus, luciferase, 10K MLSCN set (AID 602276); settings: HEK293 RL24 IRF3 luciferase reporter, at 10 µM, stronger effect = higher value;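 further: firefly luciferase from ISG56 promoter only with Renilla not read in this screen; 0% = Sendai virus plus DMSO and 100% = medium plus DMSO without virus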
[8] = inhibitors of poly I:C-induced TLR3 signaling, primary screen, cell-based, poly I:C stimulus, luciferase, 10K MLSCN set (AID 602277;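 active means inhibition of the reporter signal at or above 50%; inactive means inhibition below 50%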); settings: HEK293-TLR3 RL24 IRF3 luciferase reporter, at 10 µM, stronger effect = higher value

Chain of Muscarinic acetylcholine receptor M4 (Homo sapiens) (P08173 whole entry, looked up): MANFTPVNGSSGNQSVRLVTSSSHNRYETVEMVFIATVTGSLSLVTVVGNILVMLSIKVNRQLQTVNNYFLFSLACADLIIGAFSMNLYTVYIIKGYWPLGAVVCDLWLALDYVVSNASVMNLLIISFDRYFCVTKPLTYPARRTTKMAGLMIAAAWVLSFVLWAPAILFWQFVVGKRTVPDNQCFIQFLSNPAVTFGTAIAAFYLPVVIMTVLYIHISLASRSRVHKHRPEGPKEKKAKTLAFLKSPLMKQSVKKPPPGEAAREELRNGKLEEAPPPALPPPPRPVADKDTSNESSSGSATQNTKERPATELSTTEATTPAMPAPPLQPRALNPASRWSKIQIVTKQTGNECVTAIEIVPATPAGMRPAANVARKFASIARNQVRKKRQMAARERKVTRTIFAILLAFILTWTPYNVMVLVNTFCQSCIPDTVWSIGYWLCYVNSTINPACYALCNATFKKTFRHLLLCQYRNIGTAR
Chain of Voltage-gated potassium channel subunit beta-2 (Rattus norvegicus) (P62483 whole entry, looked up): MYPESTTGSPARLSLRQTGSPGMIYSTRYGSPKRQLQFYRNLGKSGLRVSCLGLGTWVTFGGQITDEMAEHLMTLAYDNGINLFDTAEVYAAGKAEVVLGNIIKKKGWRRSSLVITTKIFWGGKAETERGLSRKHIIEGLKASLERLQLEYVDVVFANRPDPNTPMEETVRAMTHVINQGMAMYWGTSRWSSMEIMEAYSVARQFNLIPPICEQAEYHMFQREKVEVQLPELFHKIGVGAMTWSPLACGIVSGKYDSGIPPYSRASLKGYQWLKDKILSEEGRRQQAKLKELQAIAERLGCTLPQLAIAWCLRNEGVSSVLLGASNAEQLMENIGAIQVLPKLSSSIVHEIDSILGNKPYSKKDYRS

In the case of `Cc1cc(Cl)c(S(=O)(=O)NC2CCCCC2)cc1OCC(=O)Nc1nncs1`, the cell count [1] is reported as 308, the inhibition [1] is reported as -21.3% (inactive) and the inhibition of aggregation [2] is reported as -4.2% (inactive). For the same compound, the nuclei count [2] was 107%, the inhibition [3] was -32.9% (inactive) and the nuclei count [3] was 118%. The fluorescence slope [4] was -0.506 (inactive), the NADPH fluorescence slope [5] was -3.4e-05 (inactive) and the fluorescence slope [6] was 0.00536 (inactive). For the same compound, the inhibition [7] was 13.4% (inactive) and the inhibition [8] was 0.658% (inactive).

In the case of `CCOc1ccc(CN2CCN(c3cc(C)nc4c5c(C)cc(C)nc5nn34)CC2)cc1`, the cell count [1] is reported as 361, the inhibition [1] is reported as -7.1% (inactive) and the inhibition of aggregation [2] is reported as 5% (inactive). The nuclei count [2] was 108%, the inhibition [3] was 1.9% (inactive) and the nuclei count [3] was 114%. The fluorescence slope [4] was -0.385 (inactive), the NADPH fluorescence slope [5] was 1.9e-05 (inactive) and the fluorescence slope [6] was 0.00419 (inactive). The inhibition [7] was 11.7% (inactive) and the inhibition [8] was 22.8% (inactive).

In the case of `COc1cccc(NC(=O)Nc2cccs2)c1`, the cell count [1] is reported as 355, the inhibition [1] is reported as -1.5% (inactive) and the inhibition of aggregation [2] is reported as -5.7% (inactive). For the same compound, the nuclei count [2] was 93.5%, the inhibition [3] was 9.9% (inactive) and the nuclei count [3] was 115%. For the same compound, the fluorescence slope [4] was -0.483 (inactive), the NADPH fluorescence slope [5] was 0.00014 (inactive) and the fluorescence slope [6] was 0.00925 (active). For the same compound, the inhibition [7] was -20.2% (inactive) and the inhibition [8] was -76.7% (inactive).

For `Cc1ccc(Cn2nnc3c(=O)n(CC(=O)NCC4CCCO4)cnc32)cc1` (centres undefined), the cell count [1] was 792, the inhibition [1] was -13.6% (inactive) and the inhibition of aggregation [2] was -20.8% (inactive). The nuclei count [2] was 102%, the inhibition [3] was -51.5% (inactive) and the nuclei count [3] was 98.4%. For the same compound, the fluorescence slope [4] was -0.459 (inactive), the NADPH fluorescence slope [5] was -4.1e-05 (inactive) and the fluorescence slope [6] was 0.00672 (inactive). For the same compound, the inhibition [7] was 9.27% (inactive) and the inhibition [8] was 18.9% (inactive).

For `CCc1ccccc1N=C1SCC(=O)N1C`, the cell count [1] was 368, the inhibition [1] was -8.5% (inactive) and the inhibition of aggregation [2] was 19.1% (inactive). The nuclei count [2] was 69.3%, the inhibition [3] was -50.2% (inactive) and the nuclei count [3] was 111%. For the same compound, the fluorescence slope [4] was -0.412 (inactive), the NADPH fluorescence slope [5] was 7.8e-05 (inactive) and the fluorescence slope [6] was 0.00583 (inactive). The inhibition [7] was 6.15% (inactive) and the inhibition [8] was 13.2% (inactive).

For `CCn1c(SCC(=O)Nc2nnc(C)s2)nnc1-c1ccncc1`, the cell count [1] was 554, the inhibition [1] was -17.9% (inactive) and the inhibition of aggregation [2] was 25.6% (inactive). The nuclei count [2] was 92.8%, the inhibition [3] was -53.1% (inactive) and the nuclei count [3] was 114%. The fluorescence slope [4] was -0.301 (inactive), the NADPH fluorescence slope [5] was -5.1e-05 (inactive) and the fluorescence slope [6] was 0.00811 (inactive). For the same compound, the inhibition [7] was 15.2% (inactive) and the inhibition [8] was 0.883% (inactive).

With `Cc1ncoc1C(=O)Nc1ccccc1C(N)=O` the cell count [1] was 408, the inhibition [1] was 3.5% (inactive) and the inhibition of aggregation [2] was 11.4% (inactive). The nuclei count [2] was 102%, the inhibition [3] was -2.5% (inactive) and the nuclei count [3] was 108%. For the same compound, the fluorescence slope [4] was -0.243 (inactive), the NADPH fluorescence slope [5] was -1.8e-07 (inactive) and the fluorescence slope [6] was 0.00516 (inactive). The inhibition [7] was 1.59% (inactive) and the inhibition [8] was -3.92% (inactive).

In the case of `CCOC(=O)c1[nH]c(C)c(C(=O)Nc2cc(OC)ccc2OC)c1C`, the cell count [1] is reported as 671, the inhibition [1] is reported as -5.9% (inactive) and the inhibition of aggregation [2] is reported as -3.7% (inactive). The nuclei count [2] was 2.5%, the inhibition [3] was -153% (inactive) and the nuclei count [3] was 111%. For the same compound, the fluorescence slope [4] was -0.415 (inactive), the NADPH fluorescence slope [5] was 4.7e-05 (inactive) and the fluorescence slope [6] was 0.00644 (inactive). For the same compound, the inhibition [7] was 30.4% (inactive) and the inhibition [8] was 51.4% (active).

In the case of `CCOCC(=O)Nc1nc2ccc(OC)cc2s1`, the cell count [1] is reported as 411, the inhibition [1] is reported as 2.9% (inactive) and the inhibition of aggregation [2] is reported as -11.8% (inactive). For the same compound, the nuclei count [2] was 102%, the inhibition [3] was -85.2% (inactive) and the nuclei count [3] was 127%. For the same compound, the fluorescence slope [4] was -0.522 (inactive), the NADPH fluorescence slope [5] was -0.000124 (inactive) and the fluorescence slope [6] was 0.00427 (inactive). The inhibition [7] was -34.1% (inactive) and the inhibition [8] was -111% (inactive).

For `CC(C)CNC(=O)c1ccccc1NC(=O)CN(c1ccc2c(c1)OCCO2)S(C)(=O)=O`, the cell count [1] was 330, the inhibition [1] was 6% (inactive) and the inhibition of aggregation [2] was -12.9% (inactive). The nuclei count [2] was 97.5%, the inhibition [3] was -0.7% (inactive) and the nuclei count [3] was 105%. The fluorescence slope [4] was -0.574 (inactive), the NADPH fluorescence slope [5] was 2.6e-05 (inactive) and the fluorescence slope [6] was 0.00389 (inactive). The inhibition [7] was 0.301% (inactive) and the inhibition [8] was 0.167% (inactive).

In the case of `Oc1ccc(-c2onc(C(F)(F)F)c2-c2cscn2)c(O)c1`, the cell count [1] is reported as 363, the inhibition [1] is reported as -0.5% (inactive) and the inhibition of aggregation [2] is reported as -7% (inactive). The nuclei count [2] was 92.7%, the inhibition [3] was -85.6% (inactive) and the nuclei count [3] was 116%. The fluorescence slope [4] was -0.573 (inactive), the NADPH fluorescence slope [5] was -5.1e-05 (inactive) and the fluorescence slope [6] was 0.00657 (inactive). The inhibition [7] was 14.9% (inactive) and the inhibition [8] was -12.3% (inactive).

With `Cc1ccc(CNC(=O)C2CCN(S(=O)(=O)c3c(C)noc3C)CC2)cc1` the cell count [1] was 475, the inhibition [1] was 4.8% (inactive) and the inhibition of aggregation [2] was 14% (inactive). For the same compound, the nuclei count [2] was 91.5%, the inhibition [3] was -2.1% (inactive) and the nuclei count [3] was 104%. The fluorescence slope [4] was -0.493 (inactive), the NADPH fluorescence slope [5] was 8.6e-05 (inactive) and the fluorescence slope [6] was 0.00571 (inactive). The inhibition [7] was -1.36% (inactive) and the inhibition [8] was 6.94% (inactive).

With `Nc1nnc(Cc2ccc(Cl)cc2)s1` the cell count [1] was 331, the inhibition [1] was 7.5% (inactive) and the inhibition of aggregation [2] was -4.2% (inactive). For the same compound, the nuclei count [2] was 92.7%, the inhibition [3] was -130% (inactive) and the nuclei count [3] was 115%. For the same compound, the fluorescence slope [4] was -0.483 (inactive), the NADPH fluorescence slope [5] was -7.5e-05 (inactive) and the fluorescence slope [6] was 0.00532 (inactive). The inhibition [7] was 11.6% (inactive) and the inhibition [8] was 13% (inactive).

For `CCSc1nc(-c2ccc(OC)cc2)ccc1C#N`, the cell count [1] was 380, the inhibition [1] was 1.5% (inactive) and the inhibition of aggregation [2] was -5.1% (inactive). The nuclei count [2] was 72.9%, the inhibition [3] was -44.4% (inactive) and the nuclei count [3] was 101%. The fluorescence slope [4] was -0.551 (inactive), the NADPH fluorescence slope [5] was -1.9e-05 (inactive) and the fluorescence slope [6] was 0.00795 (inactive). For the same compound, the inhibition [7] was 9.36% (inactive) and the inhibition [8] was 7.27% (inactive).
